Rows were chosen to be rich in hits. Some 3% of all compounds tested hit in one or more screens of this group.
TMEM16A act: mouse TMEM16A channel activation, primary screen. Q8BHY3. HEK293 TMEM16A/YFP-H148Q/I152L, iodide quench fluorescence; active compounds read low. B-score at 10 µM. actives 0.3% (n = 340,000). AID 623877;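 active means fluorescence-ratio B-score plate-corrected deviation score at least 3 library SD below zero, with starting fluorescence score within 5 deviations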;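 further: channel opened by trigger with iodide after compound preincubation; score built on the fluorescence ratio of max minus min over baseline; more negative score means more quench and so TMEM16A activation or potentiation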
SR-BI HDL uptake: mouse SR-BI HDL lipid transfer inhibition; Q61009; ldlA[mSR-BI] CHO cells, DiI-HDL uptake fluorescence, 3 h; inhibition, % at 12.5 µM; actives 0.96% (n = 320,000);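 active means mean replicate inhibition of at least 70% and a set share of replicates each scoring 70 or more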;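 further: 0% = median of neutral control wells and 100% = median of positive control wells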
Target sequence (Q61009 whole entry, looked up): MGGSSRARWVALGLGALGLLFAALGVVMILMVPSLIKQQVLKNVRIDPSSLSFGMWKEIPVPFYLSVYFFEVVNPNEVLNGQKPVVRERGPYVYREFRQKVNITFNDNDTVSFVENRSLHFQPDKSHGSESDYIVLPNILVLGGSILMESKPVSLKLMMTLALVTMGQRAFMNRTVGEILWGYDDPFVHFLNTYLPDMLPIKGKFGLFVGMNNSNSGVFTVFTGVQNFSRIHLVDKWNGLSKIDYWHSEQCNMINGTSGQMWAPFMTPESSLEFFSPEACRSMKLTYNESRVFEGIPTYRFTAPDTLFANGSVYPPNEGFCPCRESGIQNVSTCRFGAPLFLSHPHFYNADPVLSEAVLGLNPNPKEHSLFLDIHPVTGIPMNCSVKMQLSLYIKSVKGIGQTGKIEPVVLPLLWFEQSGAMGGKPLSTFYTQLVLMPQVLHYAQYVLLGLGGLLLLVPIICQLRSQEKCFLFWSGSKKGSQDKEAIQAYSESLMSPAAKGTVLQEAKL
SR-BI DiI-HDL act: SR-BI HDL lipid transfer activation. CHO ldlA[mSR-BI] cells, DiI-HDL uptake fluorescence, 3 h; 100 = double the neutral-control signal. actives 0.096% (n = 320,000). activation, % at 12.5 µM;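 active means mean replicate activation of at least 60% and every replicate at or above 60%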;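 further: 0% = median plate neutral-control signal and 100% = twice that signal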
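Test system: SR-BI-overexpressing, LDLR-lacking CHO cells; Medium: Ham's F12 with 0.5% BSA, HEPES 25 mM, pH 7.4; Schedule: 3 h, 37 °C; Technique: bottom-read fluorescence, 550/595 nm.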
Kir21 block: inhibitors of mouse Kir2.1 inward-rectifier potassium channel; HEK293-Kir2.1, FluxOR thallium flux fluorescence; active compounds read low; B-score at 10 µM; actives 0.85% (n = 310,000); AID 1672;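 active means fluorescence ratio B-score at or below minus 3 SD of library scores, with starting-brightness B-score within 2 SD, cut at about -4.2 in these data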;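 further: channel flux triggered by added potassium and thallium sulfate stimulus; B-score of peak minus minimum fluorescence over baseline after thallium stimulus; more negative B-score means stronger Kir2.1 block with less thallium influx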
TMEM16A inh: mouse TMEM16A channel inhibition, primary screen. HEK293 TMEM16A/YFP iodide influx fluorescence, ionomycin. AID 588511. normalized B-score (activity score, 25-100; higher = stronger inhibition) at 10 µM. actives 1.2% (n = 310,000). Q8BHY3;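 active means ratio plate-corrected score three or more library SD toward inhibition, starting fluorescence score within five deviations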;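 further: score derived from kinetic fluorescence span divided by baseline fluorescence per well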
FID counter: displaces DNA intercalator in HCV helicase counter-screen; actives 0.17% (n = 290,000); AID 1845; DNA fluorescent intercalator displacement, fluorescence; inhibition, % at 7.9 µM; in the data active means inhibition above about 37%;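 further: 0% = vehicle and 100% = reference compound; higher means more ethidium bromide displaced from hairpin DNA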
* = called active by the depositor; i = inactive; u = inconclusive; x = no result given.

SMILES | TMEM16A act | SR-BI HDL uptake | SR-BI DiI-HDL act | Kir21 block | TMEM16A inh | FID counter
COC(=O)C(Cc1ccc(OC(=O)c2ccc(C(F)(F)F)cc2)cc1)N1Cc2ccccc2C1=O (configuration not stated) | i | 12 | -12 | 2.1 | 100* | -6
CC(=O)Nc1ccc(NC(=O)C2CCN(C(=O)C3CC(=O)N(c4ccc(C)cc4)C3)CC2)cc1 (configuration not stated) | i | 18 | -18 | 0.46 | i | -30
C#CCOCCOCCOCCNc1nc(N2CCN(C(=O)[C@H](CCC(=O)O)n3cc(C(N)CC(C)C)nn3)CC2)nc(N2CCN(C(=O)[C@H](Cc3ccc(O)cc3)n3cc(C(N)CC(C)C)nn3)CC2)n1 (some centres not stated) | i | -5 | 5 | 1.7 | i | 12
CC1=NN(C(N)=S)C(=O)C1N=Nc1c(C)cc(C)cc1C (configuration not stated) | i | 3 | -3 | -0.17 | i | -9
Cc1cc(NS(=O)(=O)c2c(C)[nH]c(=O)[nH]c2=O)ccc1Br | i | -4 | 4 | 0.27 | i | -5
CS(=O)(=O)N1CCc2cc(C(=O)Nc3ccc(Cl)cc3)ccc21 | i | 63 | -63 | 0.21 | i | -6
Cc1no[n+]([O-])c1COc1cccc(/C=C2\N=C(c3ccccc3)OC2=O)c1 | i | -16 | 16 | 0.15 | i | -20
CCN(C(=O)COC(=O)c1c(-c2ccccc2)noc1C)C1CCS(=O)(=O)C1 (configuration not stated) | x | 11 | -11 | 0.74 | i | -10
CCOc1cc(/C=C2\C(=N)N3N=CSC3=NC2=O)ccc1OS(=O)(=O)c1ccccc1 | i | -27 | 27 | -5* | i | -11
CCOC(=O)c1sc(=S)n(C)c1NC(=O)c1ccc(C(C)(C)C)cc1 | i | 33 | -33 | 0.6 | 25* | -18
O=C(Nc1ccccc1)Nc1ccc(Cl)c([N+](=O)[O-])c1 | i | 21 | -21 | 0.81 | 100* | 17
CCOCCCN(C)C1CCN(S(=O)(=O)c2csc(C(N)=O)c2)CC1 | i | -5 | 5 | -0.01 | i | -9
O=C(COC(=O)CNC(=O)c1ccc(Cl)cc1Cl)NCc1ccco1 | i | -89 | 89* | 1.9 | i | x
Cc1ccc(NC(=O)COC(=O)CCc2c(C)nc3nc(N)nn3c2C)cc1C | -23* | 8 | -8 | x | x | x
COc1ccc(-c2sc3ccccc3c2C#CCO)cc1 | i | 33 | -33 | 0.39 | 25* | -9
COc1ccc(Br)cc1/C=N/NC(=O)c1ccc2nc[nH]c2c1 | i | 28 | -28 | 1.6 | i | 6
Cc1ccc(C2Cc3cc(O)c(O)cc3CN2)cc1 (configuration not stated) | i | x | x | -7.5* | i | x
CCCSc1nc2sc3c(c2c(=O)[nH]1)CCN(Cc1ccccc1)C3 | -5.6* | -16 | 16 | -4.2 | i | -12
O=S(=O)(c1cccc(-c2csc(N/N=C/c3ccco3)n2)c1)N1CCOCC1 | i | 72* | -72 | -2.7 | i | -16
CCCCCCn1c(C(C)NC(=O)c2ccco2)nc2ccccc21 (configuration not stated) | i | 7 | -7 | -9* | i | -30
COc1ccc(C2CC(c3ccccc3)=NN2c2ccc(S(N)(=O)=O)cc2)cc1OC (configuration not stated) | -6.1* | 49 | -49 | 2.2 | i | -22
COc1ccc(S(=O)(=O)N2CCN(c3c(C)cccc3C)CC2)cc1OC | i | 3 | -3 | 1.3 | i | -6
CCc1ccc(N=C2NC(=O)/C(=C/c3cc(OC)c(OC)c(OC)c3)S2)cc1 | i | -4 | 4 | -0.08 | i | -22
CCN(CC)CCn1nc2c3c(cccc3c1=O)-c1ccccc1-2 | i | -25 | 25 | -1.5 | i | 40*
CCCCn1c(=NC(=O)c2ccco2)c(C(=O)OCC)cc2c(=O)n3cccc(C)c3nc21 | i | 7 | -7 | -1.6 | i | 4
SMILES | TMEM16A act | SR-BI HDL uptake | SR-BI DiI-HDL act | Kir21 block | TMEM16A inh | FID counter
CC(C)N(CCNCC(O)COc1ccc(C(C)(C)c2ccccc2)cc1)C(C)C (configuration not stated) | i | 29 | -29 | -1.7 | i | 42*
Cc1nc(N)nc(N)c1-c1ccc([N+](=O)[O-])cc1 | i | -20 | 20 | x | x | x
Cc1ccc(Cc2ccccc2C(=O)O)cc1 | i | -4 | 4 | x | x | x
COc1ccc(/C=N/NC(=O)c2cccc([N+](=O)[O-])c2)c2ccccc12 | i | 75* | -75 | 0.04 | i | 1
c1ccc(CSc2nnc(-c3cccs3)n2Cc2ccco2)cc1 | i | -18 | 18 | -7.7* | i | -23
COc1ccc(NS(=O)(=O)c2cccc(C(=O)OCC(=O)NC3CC3)c2)cc1 | i | -1 | 1 | -4 | i | -6
O=C(Nc1ccc(Cl)cc1)N1CCCN(c2ccc(C(F)(F)F)cc2[N+](=O)[O-])CC1 | i | 44 | -44 | -1.3 | i | -3
CCCc1c(-c2ccc(O)cc2)nn(-c2ccc(O)cc2)c1-c1ccc(O)cc1 | i | 28 | -28 | -1.8 | 100* | x
CN(C)c1ccc(-c2noc(C3CCN(C(=O)Nc4ccc(Cl)cc4)CC3)n2)cc1 | -4.6* | u | -72 | -0.62 | i | -1
O=C(Nc1ccc(Cl)c(S(=O)(=O)N2CCOCC2)c1)c1cc(-c2ccccn2)nc2ccccc12 | i | 83* | -83 | -0.64 | i | -22
O=C(COc1ccc(S(=O)(=O)N2CCOCC2)cc1)N1CCN(c2ccccc2)CC1 | i | 0 | 0 | 1.6 | i | -48
CCOc1cccc(/C=N/NC(=S)Nc2cc(S(=O)(=O)N3CCOCC3)ccc2N2CCOCC2)c1O | i | 94* | -94 | 1.6 | i | -41
O=C(Nc1cccc(C(=O)O)c1)/C(=C\c1ccccc1Cl)NC(=O)c1ccco1 | i | -5 | 5 | -0.56 | i | -15
CC(C)/C=C/CN1CCCC(N2CCN(c3cccc(Cl)c3)CC2)C1 (configuration not stated) | i | 16 | -16 | -1.8 | i | 10
Cc1cccc(/C=N/NC(=O)c2ccc3c(c2)OCCO3)c1O | i | 111* | -111 | -0.1 | i | -15
CCOC(=O)C1=C(COC(=O)/C=C/c2ccc(Cl)cc2)NC(=O)NC1C (configuration not stated) | i | 0 | 0 | -0.68 | i | -29
CC1CCCN(C(=O)COC(=O)c2ccc(=O)n(Cc3ccccc3)n2)C1 (configuration not stated) | i | -6 | 6 | -0.78 | i | x
Cc1noc(C)c1CSCC(=O)Nc1ccccc1N1CCCCC1 | i | 11 | -11 | -9.9* | i | x
CC(C)c1ccccc1-n1cc[nH]c1=S | i | 1 | -1 | -0.15 | i | 0

Screening results from PubChem.
